Compounds with a hit are over-represented: about 3.2% of the library has one in this group of screens.
NR2E3 ag-1: activates human NR2E3 receptor; Q9Y5X4; CHO-S Gal4-NCOR/VP16-NR2E3 two-hybrid, luciferase; inhibition of corepressor binding, % at 3.98 µM; hit rate 0.35% among 360,000;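 active = inhibition above the mean of all tested compounds plus 3 SD, cut at about 70% in these data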;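 note: 0% = DMSO with NR2E3 transfected cells and 100% = cells lacking NR2E3 construct; higher means lower luciferase signal from less NR2E3 corepressor binding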
Target sequence (Q9Y5X4 whole entry, looked up, the tested form may be a part): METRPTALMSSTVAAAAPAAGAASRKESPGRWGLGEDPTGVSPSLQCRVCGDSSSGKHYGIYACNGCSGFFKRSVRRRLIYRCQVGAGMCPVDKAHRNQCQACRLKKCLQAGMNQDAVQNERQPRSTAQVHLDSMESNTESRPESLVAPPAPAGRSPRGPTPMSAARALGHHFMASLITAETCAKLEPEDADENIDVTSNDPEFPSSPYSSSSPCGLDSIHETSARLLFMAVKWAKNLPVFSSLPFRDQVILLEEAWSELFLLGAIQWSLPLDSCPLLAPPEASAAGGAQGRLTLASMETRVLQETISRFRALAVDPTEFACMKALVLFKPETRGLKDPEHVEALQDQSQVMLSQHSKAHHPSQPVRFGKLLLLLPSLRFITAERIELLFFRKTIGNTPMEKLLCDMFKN
DAX1 inh-1: NR0B1 (DAX1) inhibition. P51843. hit rate 0.99% among 340,000. HEK293 Gal4-DAX1 luciferase reporter, luminescence. inhibition, % at 6.75 µM;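 active = inhibition above the mean over all tested compounds plus 3 SD, cut at about 4.2% in these data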;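 note: 0% = DAX1-transfected cells with DMSO and 100% = empty-vector control cells with DMSO; inhibition shows as a rise in luminescence from relieved DAX1 repression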
Target sequence (P51843 207-470 limits assumed): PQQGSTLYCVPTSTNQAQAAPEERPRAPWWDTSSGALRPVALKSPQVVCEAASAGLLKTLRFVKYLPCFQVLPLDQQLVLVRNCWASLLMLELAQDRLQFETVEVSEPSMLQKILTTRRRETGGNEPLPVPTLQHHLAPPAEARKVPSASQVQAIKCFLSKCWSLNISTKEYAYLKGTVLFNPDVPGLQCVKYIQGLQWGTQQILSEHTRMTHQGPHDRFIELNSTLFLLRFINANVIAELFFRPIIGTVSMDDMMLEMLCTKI
SMARCA2 activ: increases SMARCA2 function in MMTV reporter cells; AID 652017; hit rate 1% among 370,000; activation, % at 9.1 µM; MG213 cells, MMTV-luciferase reporter, dexamethasone, overnight; in the data active = activation above about 7.8%;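 note: 0% = vehicle wells and 100% = reference activator wells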
GASC-1 inh: inhibitors of human GASC-1 (JMJD2C) demethylase; inhibition, % at 2.35 µM; AID 2099; hit rate 0.069% among 330,000; GST-JMJD2C(1-420) H3K9me3 demethylation, DELFIA europium;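 active = more than half of a compound's replicate wells show inhibition beyond 50%, single wells judged on their own value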;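 note: signal counts dimethyl H3K9 product captured on neutravidin plate; 0% = median of DMSO wells and 100% = 0.3 times that DMSO median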
NR2E3 ag-2: activates human photoreceptor nuclear receptor NR2E3; hit rate 0.12% among 320,000; inhibition of corepressor binding, % at 4.78 µM; GST-NR2E3/biotin-RetCOR TR-FRET, 1536-well; Q9Y5X4;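 active = percent inhibition above the cutoff of mean plus 3 SD of all tested compounds, set per screening campaign, cut at about 20% in these data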;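 note: 0% = DMSO wells and 100% = biotin wells as full block of FRET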
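Format: 1536-well format; test system: GST-NR2E3 and biotin-RetCOR proteins; read-out basis: percent inhibition of TR-FRET ratio; timing: 5 h incubation at 4 °C; detection: time-resolved FRET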
DAX1 inh-2: DAX1 (NR0B1) inhibition, primary screen | HEK293T StAR-luciferase reporter, SF-1/DAX-1 repression relief | AID 652010 | inhibition, % at 6.8 µM | hit rate 1.1% among 370,000;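 active = inhibition above the mean over all tested compounds plus 3 SD, cut at about 3.6% in these data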;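 note: 0% = DAX-1 cells with DMSO and 100% = cells lacking DAX-1 with DMSO; higher inhibition means more luminescence from relief of DAX-1 repression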
NR2E3 ag confirm: NR2E3 agonism confirmed in two-hybrid assay. hit rate 51% among 2,300. shares compounds with NR2E3 ag-1. inhibition, % at 3.98 µM. CHO-S mammalian two-hybrid NR2E3-NCOR, luciferase luminescence;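 active = average inhibition above a cutoff equal to the mean inhibition of all tested compounds plus one SD, cut at about 70% in these data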;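 note: 0% = DMSO in NR2E3 cells and 100% = DMSO in cells lacking NR2E3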
GAL4-VP16 luc: reduces GAL4-VP16 reporter signal in NR2E3 counterscreen; AID 624379; hit rate 29% among 2,300; inhibition, % at 3.98 µM; CHO-S GAL4-VP16 luciferase reporter, luminescence; shares compounds with NR2E3 ag-1;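 active = mean inhibition above a cutoff equal to the average over all tested compounds plus one standard deviation, cut at about 70% in these data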;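 note: luciferase from a UAS reporter driven by GAL4-VP16 transactivation; 0% = DMSO with VP16-transfected cells and 100% = DMSO with cells lacking VP16; higher means less reporter light so more repression of VP16 activity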
* = called active by the depositor; ! = a repeat was not active.

`C[C@@H]1C[C@H]2[C@@H]3C[C@H](F)C4=CC(=O)C=C[C@]4(C)[C@@]3(F)[C@@H](O)C[C@]2(C)[C@@]1(O)C(=O)COC(=O)C(C)(C)C` gave NR2E3 ag-1 -10.5, DAX1 inh-1 0.8, SMARCA2 activ -2.8, GASC-1 inh 6.3, NR2E3 ag-2 2.4 and DAX1 inh-2 1.9.
For Nc1nnnn1/N=C/C(Br)=C/c1ccccc1 the results were NR2E3 ag-1 65.3, DAX1 inh-1 -2.9, SMARCA2 activ -10.0, GASC-1 inh -3.9, NR2E3 ag-2 2.8, DAX1 inh-2 -3.8, NR2E3 ag confirm 46.7 and GAL4-VP16 luc 30.5.
`CNS(=O)(=O)/C=C/c1ccccc1CCNC(=O)OC(C)(C)C` gave SMARCA2 activ -2.6 and DAX1 inh-2 -2.3.
`O=C(Nc1cccc(C(F)(F)F)c1)C1CCN(S(=O)(=O)c2ccc(N3CCCC3=O)cc2)CC1` gave NR2E3 ag-1 84.7*, DAX1 inh-1 -0.1, SMARCA2 activ -4.0, GASC-1 inh 6.5, NR2E3 ag-2 4.7, DAX1 inh-2 -6.8, NR2E3 ag confirm 90.3* and GAL4-VP16 luc 67.6.
Screening CCOC(=O)c1cnc(-n2nc(C)cc2C)nc1NC(C)c1ccccc1 (stereo not given) returned NR2E3 ag-1 98.1*, DAX1 inh-1 -0.7, SMARCA2 activ -0.7, GASC-1 inh -5.3, NR2E3 ag-2 -5.5, DAX1 inh-2 -0.4, NR2E3 ag confirm 14.4 and GAL4-VP16 luc 4.5.
CC1CCC(NS(=O)(=O)c2ccc(N3CCCC3=O)cc2)CC1 (stereo not given) was read as NR2E3 ag-1 53.1, DAX1 inh-1 -2.0, SMARCA2 activ -1.8, GASC-1 inh -14.6, NR2E3 ag-2 0.8, DAX1 inh-2 -3.3, NR2E3 ag confirm 30.8 and GAL4-VP16 luc 31.9.
For O=C(CCCN1C(=O)S/C(=C\C=C\c2ccccc2)C1=O)Nc1ccc(O)cc1 the results were NR2E3 ag-1 49.4, DAX1 inh-1 -0.1, SMARCA2 activ -0.8, GASC-1 inh 3.2, NR2E3 ag-2 0.2, DAX1 inh-2 -0.7, NR2E3 ag confirm -0.4 and GAL4-VP16 luc 58.1.
Cc1sc2ncnc(NCC(O)c3ccccc3)c2c1C (stereo not given) was read as NR2E3 ag-1 75.2*, DAX1 inh-1 -2.2, SMARCA2 activ -3.2, GASC-1 inh -5.2, NR2E3 ag-2 1.8, DAX1 inh-2 -0.5, NR2E3 ag confirm 70.8* and GAL4-VP16 luc 50.6.
O=C(CNS(=O)(=O)c1cccc2ccccc12)N1CCN(c2ncccn2)CC1 was read as SMARCA2 activ -4.6 and DAX1 inh-2 0.1.
For COC(=O)[C@]12C[C@H](CC(=O)NCCc3ccccc3OC)C(=O)N(Cc3ccc(Cl)cc3Cl)C1=C[C@H](C1CCCC1)O[C@@H]2C the results were SMARCA2 activ -2.0 and DAX1 inh-2 -0.9.
For O=C(Nc1ccc(F)cc1)OCc1cn(Cc2cc(F)cc(F)c2)nn1 the results were SMARCA2 activ -1.7 and DAX1 inh-2 -1.0.
`CC(=O)Nc1ccc(S(=O)(=O)Nc2ccc3c(c2)CCC3)cc1` gave NR2E3 ag-1 51.3, DAX1 inh-1 -2.4, SMARCA2 activ -2.9, GASC-1 inh -1.2, NR2E3 ag-2 4.4, DAX1 inh-2 -0.5, NR2E3 ag confirm 21.9 and GAL4-VP16 luc 28.6.
COc1ccc(CNC(=S)N/N=C(\C)c2ccc(OC)cc2)cc1 was read as NR2E3 ag-1 50.9, DAX1 inh-1 -0.5, SMARCA2 activ -0.1, GASC-1 inh -10.7, NR2E3 ag-2 1.2, DAX1 inh-2 -0.3, NR2E3 ag confirm -14.4 and GAL4-VP16 luc -12.2.
CCOC(=O)Cn1c(=O)c(-c2ccccc2N)nc2ccccc21 was read as NR2E3 ag-1 -6.6, DAX1 inh-1 -0.1, SMARCA2 activ -0.7, GASC-1 inh 25.0, NR2E3 ag-2 -0.1 and DAX1 inh-2 2.2.
`Cc1ccc(S(=O)(=O)N2[C@@H](c3cccc(Cl)c3)C(C(=O)O)=CC[C@H]2c2ccc(C(C)C)cc2)cc1` gave NR2E3 ag-1 72.5*, DAX1 inh-1 1.5, SMARCA2 activ 1.1, GASC-1 inh -183.3, NR2E3 ag-2 0.8, DAX1 inh-2 -0.3, NR2E3 ag confirm 23.4 and GAL4-VP16 luc 26.9.
Cc1cc(Cn2nnc3ccccc32)c(O)c(C(C)(C)C)c1 was read as NR2E3 ag-1 80.3*, DAX1 inh-1 -1.1, SMARCA2 activ -0.6, GASC-1 inh 0.9, NR2E3 ag-2 1.6, DAX1 inh-2 0.2, NR2E3 ag confirm 19.4 and GAL4-VP16 luc 34.9.
COc1ccc(CN(CCN2CCOCC2)C(=O)c2cccc(F)c2)cc1OC was read as SMARCA2 activ -1.3 and DAX1 inh-2 -0.1.
CCN1CCCCC(NC(=O)c2ccc(F)c(F)c2)C1=O (stereo not given) was read as SMARCA2 activ -3.4 and DAX1 inh-2 0.1.
Screening O=C1N/C(=C\c2ccc(O)cc2)C(O)=C1C=NCc1ccccc1 returned NR2E3 ag-1 63.2, DAX1 inh-1 -0.8, SMARCA2 activ 2.6, GASC-1 inh 15.3, NR2E3 ag-2 -4.6, DAX1 inh-2 2.7, NR2E3 ag confirm 72.8* and GAL4-VP16 luc 36.6.
Screening CCCCOC(=O)c1[nH]c2c(c1C)C(=O)CC(c1cc(OC)c(OC)c(OC)c1)C2 (stereo not given) returned NR2E3 ag-1 89.3*, DAX1 inh-1 -7.8, SMARCA2 activ -3.4, GASC-1 inh 6.0, NR2E3 ag-2 1.2, DAX1 inh-2 -5.0, NR2E3 ag confirm 84.4* and GAL4-VP16 luc 60.9.
`Cc1ccc(Cc2c(-c3ccc(C)cc3)nc3c(Cl)cc(C(F)(F)F)cn23)cc1` gave NR2E3 ag-1 60.5, NR2E3 ag confirm -6.5 and GAL4-VP16 luc 10.4.
Screening CCCCCCCCn1c2c(c(=N)c3ccccc31)CCC2 returned NR2E3 ag-1 28.4, SMARCA2 activ -13.2, GASC-1 inh -16.4 and DAX1 inh-2 -3.5.
`Clc1ccccc1-c1cnc2sc(NCc3ccc4c(c3)OCO4)nn12` gave NR2E3 ag-1 56.8, SMARCA2 activ -2.8, DAX1 inh-2 -0.9, NR2E3 ag confirm 36.9 and GAL4-VP16 luc 42.2.
`Cc1ccc(-c2nc3ccccc3[nH]2)cn1` gave NR2E3 ag-1 -36.6, DAX1 inh-1 4.0, SMARCA2 activ 2.0, GASC-1 inh 2.5, NR2E3 ag-2 1.3 and DAX1 inh-2 0.8.
For Cc1ccc(S(=O)(=O)N(CC(=O)Nc2ccccc2C(=O)O)c2cccc(Cl)c2C)cc1 the results were NR2E3 ag-1 89.8*, DAX1 inh-1 0.4, SMARCA2 activ 3.0, GASC-1 inh 4.5, NR2E3 ag-2 -0.3, DAX1 inh-2 -0.4, NR2E3 ag confirm 97.8* and GAL4-VP16 luc 36.7.
